Data from ChEMBL document CHEMBL1821569, “Synthesis of novel 1,2,5-trisubstituted benzimidazoles as potential antitumor agents” (2011).

How the values were obtained:
Type in all cases: functional
[1] = tested on: HCT-116; test: Antitumor activity against human HCT116 cells after 48 hrs by SRB assay; details: HCT-116, 48 h
Summary of the method: (§1)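 NCI 60-cell-line secondary screen. Cells were exposed continuously to drug for 48 h at five concentration levels (100, 10, 1.0, 0.1 and 0.01). Growth was estimated by sulforhodamine B protein staining. GI50 is the concentration giving a 50% reduction in net protein increase versus untreated control cells over the incubation. TGI (total growth inhibition) and LC50 (50% cell kill) were also derived.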

[2] = tested on: HL-60(TB); test: Antitumor activity against human HL-60(TB) cells after 48 hrs by SRB assay; details: HL-60, 48 h
Summary of the method: (§2)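 NCI 60-cell-line secondary screen: continuous drug exposure for 48 h at five concentration levels (100, 10, 1.0, 0.1 and 0.01). Cell growth was estimated by sulforhodamine B (SRB) protein staining. GI50 is the concentration giving a 50% reduction in net protein increase relative to untreated control cells during the incubation. TGI and LC50 were derived from the same data.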

[3] = tested on: 786-0; test: Antitumor activity against human 786-0 cells after 48 hrs by SRB assay; details: 786-0, 48 h; summary of the method: as §1
[4] = tested on: HOP-62; test: Antitumor activity against human HOP62 cells after 48 hrs by SRB assay; details: HOP-62, 48 h; summary of the method: as §1
[5] = tested on: RXF 393; test: Antitumor activity against human RXF393 cells after 48 hrs by SRB assay; details: RXF 393, 48 h; summary of the method: as §1
[6] = tested on: SF-539; test: Antitumor activity against human SF539 cells after 48 hrs by SRB assay; details: SF-539, 48 h; summary of the method: as §1
[7] = tested on: OVCAR-5; test: Antitumor activity against human OVCAR5 cells after 48 hrs by SRB assay; details: OVCAR-5, 48 h; summary of the method: as §1
[8] = tested on: OVCAR-3; test: Antitumor activity against human OVCAR3 cells after 48 hrs by SRB assay; details: OVCAR-3, 48 h; summary of the method: as §1
[9] = tested on: OVCAR-4; test: Antitumor activity against human OVCAR4 cells after 48 hrs by SRB assay; details: OVCAR-4, 48 h; summary of the method: as §1
[10] = tested on: OVCAR-8; test: Antitumor activity against human OVCAR8 cells after 48 hrs by SRB assay; details: OVCAR-8, 48 h; summary of the method: as §1
[11] = tested on: A549; test: Antitumor activity against human A549 cells after 48 hrs by SRB assay; details: A549, 48 h; summary of the method: as §1
[12] = tested on: MOLT-4; test: Antitumor activity against human MOLT4 cells after 48 hrs by SRB assay; details: MOLT-4, 48 h; summary of the method: as §1
[13] = tested on: MCF7; test: Antitumor activity against human MCF7 cells after 48 hrs by SRB assay; details: MCF7, 48 h; summary of the method: as §1
[14] = tested on: COLO 205; test: Antitumor activity against human COLO205 cells after 48 hrs by SRB assay; details: COLO 205, 48 h; summary of the method: as §1
[15] = tested on: A498; test: Antitumor activity against human A498 cells after 48 hrs by SRB assay; details: A498, 48 h; summary of the method: as §1
[16] = tested on: SNB-19; test: Antitumor activity against human SNB19 cells after 48 hrs by SRB assay; details: SNB-19, 48 h; summary of the method: as §1
[17] = tested on: NCI/ADR-RES; test: Antitumor activity against human NCI/ADR-RES cells after 48 hrs by SRB assay; summary of the method: as §1
[18] = tested on: HCC 2998; test: Antitumor activity against human HCC2998 cells after 48 hrs by SRB assay; details: HCC 2998, 48 h; summary of the method: as §2
[19] = tested on: SR; test: Antitumor activity against human SR cells after 48 hrs by SRB assay
Summary of the method: (§3)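 NCI 60-cell-line secondary screen. Continuous 48 h exposure at five concentration levels. Cell growth estimated by sulforhodamine B protein staining. GI50 taken as the concentration giving 50% reduction in net protein increase relative to untreated control cells over the incubation. TGI (total growth inhibition) and LC50 (50% cell kill) were also derived.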

[20] = tested on: CCRF-CEM; test: Antitumor activity against human CCRF-CEM cells after 48 hrs by SRB assay; summary of the method: as §1
[21] = Antitumor activity against human Hs 578T cells after 48 hrs by SRB assay; summary of the method: as §1
[22] = tested on: NCI-H460; test: Antitumor activity against human NCI-H460 cells after 48 hrs by SRB assay; details: NCI-H460, 48 h; summary of the method: as §1
[23] = tested on: SK-MEL-2; test: Antitumor activity against human SK-MEL-2 cells after 48 hrs by SRB assay; details: SK-MEL-2, 48 h; summary of the method: as §1
[24] = tested on: NCI-H322M; test: Antitumor activity against human NCI-H322M cells after 48 hrs by SRB assay; summary of the method: as §1
[25] = tested on: HT-29; test: Antitumor activity against human HT-29 cells after 48 hrs by SRB assay; details: HT-29, 48 h; summary of the method: as §1
[26] = tested on: PC-3; test: Antitumor activity against human PC3 cells after 48 hrs by SRB assay; details: PC-3, 48 h; summary of the method: as §1
[27] = tested on: MDA-MB-435; test: Antitumor activity against human MDA-MB-435 cells after 48 hrs by SRB assay; details: MDA-MB-435, 48 h; summary of the method: as §1
[28] = tested on: NCI-H23; test: Antitumor activity against human NCI-H23 cells after 48 hrs by SRB assay; details: NCI-H23, 48 h; summary of the method: as §1
[29] = tested on: U-251; test: Antitumor activity against human U251 cells after 48 hrs by SRB assay; details: U-251, 48 h; summary of the method: as §3
[30] = read-out: LC50 (the source's name)

COC(=O)c1ccc2c(c1)nc(-c1ccc(Cl)cc1)n2-c1cc(C(C)(C)C)[nH]n1
GI50 [1]: 3.47 µM
LC50 [1]: 563 nM
TGI [1]: 12.3 µM
GI50 [2]: 4.03 µM
LC50 [2]: > 100 µM
TGI [2]: 11.2 µM
GI50 [3]: 3.62 µM
TGI [3]: 32 µM
CC50 [3, 30]: > 100 µM
GI50 [4]: 3.41 µM
LC50 (concentration giving 50% cell kill) [4]: > 100 µM
TGI [4]: 21 µM
GI50 [5]: 1570 nM
TGI [5]: 5.77 µM
CC50 [5, 30]: 569 nM
GI50 [6]: 2540 nM
TGI [6]: 8.95 µM
CC50 [6, 30]: 521 nM
GI50 [7]: 12.9 µM
TGI [7]: 60.1 µM
CC50 [7, 30]: > 100 µM
GI50 [8]: 2350 nM
TGI [8]: 6.13 µM
CC50 [8, 30]: 915 nM
GI50 [9]: 3.4 µM
TGI [9]: > 100 µM
CC50 [9, 30]: > 100 µM
GI50 [10]: 7.33 µM
TGI [10]: 58.2 µM
CC50 [10, 30]: > 100 µM
GI50 [11]: 4.03 µM
TGI [11]: 94.5 µM
CC50 [11, 30]: > 100 µM
GI50 [12]: 5.48 µM
LC50 (50% net cell kill) [12]: > 100 µM
TGI [12]: > 100 µM
GI50 [13]: 2790 nM
TGI [13]: 12.3 µM
CC50 [13, 30]: > 100 µM
GI50 [14]: 2290 nM
TGI [14]: 6.04 µM
CC50 [14, 30]: 463 nM
GI50 [15]: 2260 nM
TGI [15]: 9.76 µM
CC50 [15, 30]: 858 nM
GI50 [16]: 4.31 µM
TGI [16]: > 100 µM
CC50 [16, 30]: > 100 µM
GI50 [17]: 2720 nM
TGI [17]: 7.35 µM
CC50 [17, 30]: > 100 µM
GI50 [18]: 3.9 µM
TGI [18]: 19.8 µM
CC50 [18, 30]: > 100 µM
GI50 [19]: 3.23 µM
TGI [19]: > 100 µM
CC50 [19, 30]: > 100 µM
GI50 [20]: 4.91 µM
TGI [20]: > 100 µM
CC50 [20, 30]: > 100 µM
GI50 [21]: 1720 nM
TGI [21]: 7.86 µM
CC50 [21, 30]: > 100 µM
GI50 [22]: 2950 nM
TGI [22]: 8.81 µM
CC50 [22, 30]: > 100 µM
GI50 [23]: 3.89 µM
TGI [23]: 18.1 µM
CC50 [23, 30]: > 100 µM
GI50 [24]: 10.4 µM
LC50 (50% cell kill) [24]: > 100 µM
TGI [24]: 86.4 µM
GI50 [25]: 3.65 µM
LC50 (50% cell kill) [25]: > 100 µM
TGI [25]: 15.4 µM
GI50 [26]: 2930 nM
TGI [26]: 15.7 µM
CC50 [26, 30]: > 100 µM
GI50 [27]: 1190 nM
TGI [27]: 5 µM
CC50 [27, 30]: 505 nM
GI50 [28]: 3.42 µM
LC50 (50% cell kill) [28]: > 100 µM
TGI [28]: 36 µM
GI50 [29]: 4.13 µM
TGI [29]: 22.7 µM
CC50 [29, 30]: > 100 µM
